T cruzi inh: blocks replication of Trypanosoma cruzi; T. cruzi beta-gal in NIH3T3, luminescence, 90 h; inhibition, % (concentration not given with the values); 300,000 tested, 1.4% active; AID 1885;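 active = mean inhibition across valid replicates above about 55%, limit read from the data; inconclusive = mean below that limit but half or more replicates reach it; inactive = mean below it, under half of replicates reach it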;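 note: signal also drops with host cell toxicity which is not excluded here; higher percent means less beta-gal luminescence so fewer parasites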
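Incubation – ≥90 h infection period, 3 h prior cell attachment · System – NIH/3T3 fibroblasts plus reporter T. cruzi · Doses – compound pinned at 50 nL/well, DMSO · Read-out basis – percent inhibition of parasite-derived β-gal signal · Signal – luminescent β-galactosidase signal after 60 min lysis · Also added – 5000 T. cruzi trypomastigotes/well · Medium – Low-serum DMEM with 2% FBS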
NLRP3 yeast inh: blocks the NALP3 inflammasome reconstituted in yeast; Yeast reconstituted NLRP3/ASC/caspase-1, beta-gal luminescence, 24 h; 330,000 tested, 0.39% active; inhibition, % at 10 µM; AID 2825;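 active = inhibition of 50% or more; inactive = inhibition below 50%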
PolyA inhibitor: blocks polyadenylation in yeast reporter cells. S. cerevisiae SKY197-pL101 polyadenylation reporter, beta-gal luminescence; efflux-impaired pdr1/pdr3 knockout yeast; score 100 = 6 SD above DMSO. activity score, % at 12 µM. 300,000 tested, 0.02% active. AID 1875;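 active = lowest replicate activity score at least 50, where 100 means six control SD above control mean; inconclusive = lowest score under 50 but half or more replicates reach 50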;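 note: yeast exposed to compound for 9 h at 30 °C; higher score means more reporter readthrough which indicates perturbed polyadenylation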
L major viab: inhibitors of Leishmania major promastigote growth | Leishmania major promastigotes, resazurin fluorescence viability | inhibition, % at 10 µM | 200,000 tested, 9% active | AID 1063; in the data active = inhibition above about 50%;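 note: promastigotes grown with compound for 44 hours at 28 °C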
Calb FLC: C. albicans growth modulation with fluconazole. C. albicans CaCi-2 + fluconazole, Alamar Blue growth, 48 h. growth inhibition, % (concentration not given with the values). 300,000 tested, 0.57% active. AID 1979;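 active = growth inhibition above about 58% in most replicates, limit read from the data, passing the limit was not always enough; inconclusive = exactly half the replicates above a set limit; inactive = most replicates below a set limit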;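 note: all wells also contain fluconazole at 8 µg/ml as a sub-toxic cotreatment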
NALP1 yeast inh: inhibitors of NALP1 inflammasome in yeast; S. cerevisiae NALP1/ASC/caspase-1 growth, X-gal OD620, 72 h; AID 2071; 280,000 tested, 0.61% active; inhibition, % at 10 µM; in the data active = inhibition mostly above about 24%, no sharp cut-off; inactive = mostly below about 32%
Of the large screens only hits and unclear results are named; the others gave an inactive call. This is one part of a sample in which hits are shown more often than they occur.

COc1ccc(CC(=O)OCC(=O)Nc2cc(Cl)ccc2C)cc1	none (no result: T cruzi inh, PolyA inhibitor, L major viab, Calb FLC, NALP1 yeast inh)
CCCCNC(=O)CSc1nc2cc(OC)c(OC)cc2c(=O)n1Cc1ccc(OC)cc1	none
Cc1cc(C)nc(/N=C(\NC(=O)C(C)(C)C)Nc2ccc(F)cc2)n1	none (no result: L major viab)
Cc1occc1-c1nnc(SCC(=O)N2CCCCC2)o1	none
CNC(=O)CSc1nc2[nH]ncc2c(=O)[nH]1	none
COCCn1c(-c2ccco2)csc1=Nc1cccnc1	none
Cc1ccc(Cn2ncc3c(N4CCN(C5CCCC5)CC4)ncnc32)cc1	L major viab 55.4
CC1=C(C(=O)Nc2ccccc2)C(c2ccncc2)n2nnnc2N1 (stereo not given)	L major viab 57 (no result: NALP1 yeast inh)
Fc1ccc(Cn2cnc3ccccc32)cc1	none
C=CCNC(=S)N/N=C(\C)c1ccccn1	L major viab 100, Calb FLC 115, NALP1 yeast inh 78
O=C(C1=C[C@@H](c2csc3ccccc23)C[C@@H](OCc2ccc(CO)cc2)O1)N1CCN(Cc2ccc3c(c2)OCO3)CC1	L major viab 73.2
COc1ccc(OC)c(NC(=O)C2=C(C)Nc3ncnn3C2c2cccs2)c1 (stereo not given)	none
CN(/C=C1/C(=O)CNC1=O)CCO	none
CCC(C(=O)N/N=C/c1cccnc1)c1ccccc1 (stereo not given)	none (no result: L major viab)
COC(C)(C)[C@H](O)COc1c2ccoc2cc2oc(=O)ccc12	none
CCCCCn1c(=O)[nH]c2cc(C(=O)NCCCN3CCC(C)CC3)ccc2c1=O	L major viab 57.9, NALP1 yeast inh 31.8
Cc1cc(N/N=C/c2ccc(O)c(C)c2O)nc(-c2ccccc2O)n1	T cruzi inh 59, L major viab 93 (no result: NLRP3 yeast inh)
Cc1ccc(Cl)cc1N1CCN(C(c2cccnc2)c2nnnn2C2CCCCC2)CC1 (stereo not given)	L major viab 99.1
O=C(COc1ccc(S(=O)(=O)NC2CCCCC2)cc1Cl)NCc1ccc2c(c1)OCO2	L major viab 73
CC(=O)N1c2ccc(Cl)cc2C2C=CCC2C1c1cccc2ccccc12 (stereo not given)	none (no result: T cruzi inh, NLRP3 yeast inh, PolyA inhibitor, Calb FLC)
O=C(N/N=C/c1ccc([N+](=O)[O-])o1)C1CC1	T cruzi inh 73, L major viab 100
c1ccc(Nc2nc(-c3ccccn3)cs2)cc1	L major viab 101, Calb FLC inconclusive (no result: NALP1 yeast inh)
Cc1ccc(-n2cnn(-c3ccc([N+](=O)[O-])cc3[N+](=O)[O-])c2=O)cc1	T cruzi inh 57 (no result: L major viab)
CCCCN(CCCC)S(=O)(=O)c1ccc(NC(=O)c2ccc([N+](=O)[O-])cc2Cl)cc1	T cruzi inh 79, L major viab 100 (no result: NLRP3 yeast inh)
CCNC(=S)NNC(=O)c1cc(-c2cccc(C)c2)nc2ccccc12	L major viab 95, Calb FLC 116
Cc1cccn2c(CNCCc3ccco3)c(C(=O)N3CCOCC3)nc12	none (no result: L major viab)
CN1CCN(C(=S)c2cn(Cc3ccc(F)cc3)c3ccccc23)CC1	L major viab 51.4, Calb FLC 121.2
Cc1cc(C)c(-n2nnnc2SCC(=O)c2cc3ccccc3o2)c(C)c1	none (no result: L major viab, NALP1 yeast inh)
CNC(=O)COC(=O)/C=C/c1cccc(F)c1	none
CCN(CC1CCCN(CCc2cccc(F)c2)C1)C(=O)c1cc2ccccc2o1 (stereo not given)	none (no result: L major viab)
Cc1ccccc1N1C(=O)CC(N2CCN(C(=O)c3ccco3)CC2)C1=O (stereo not given)	none (no result: L major viab)
COc1cc(CN2CCC(CO)(CCOc3ccccc3)CC2)cc(OC)c1	none (no result: L major viab, NALP1 yeast inh)
O=C(NCc1cccc(F)c1)c1ccc(N2C(=O)Cn3c(cc4sccc43)C2=O)cc1	L major viab 61
O=C(CSc1nnc(COc2ccc(Br)cc2)o1)NC1CCCCC1	none (no result: L major viab)
COc1cccc(/C=N/NC(=O)CSc2ccccc2C)c1O	L major viab 97.9
CS(=O)(=O)c1ccc(C(=O)NCCN2C(=O)S/C(=C\c3cccnc3)C2=O)cc1[N+](=O)[O-]	L major viab 74.4
COc1cc(NC(=O)CCC(=O)c2cccs2)cc(OC)c1	none (no result: L major viab)
O=C(/C=C/c1ccccc1)CC(O)(c1ccccc1)C(F)(F)C(F)F (stereo not given)	L major viab 100.3
O=C(CSc1ncnc2scc(-c3ccccc3)c12)N1CCN(c2ccccc2F)CC1	L major viab 55.4 (no result: NLRP3 yeast inh)
Cc1ccc(CNC(=O)C(=O)NCC2CCCN2S(=O)(=O)c2cccs2)cc1 (stereo not given)	none (no result: L major viab, NALP1 yeast inh)
COc1cccc(/C=N/NC(=O)C(C)n2nc(C)c([N+](=O)[O-])c2C)c1O (stereo not given)	L major viab 93.9
COC(=O)C1=C(C)N(c2ccc(C)c(C)c2)/C(=C/c2ccc(O)cc2)C1=O	L major viab 99
CC1CCCCN1CCNC(=O)c1ccc2c(=O)n(CCc3ccccc3)c(=O)[nH]c2c1 (stereo not given)	L major viab 62.9
CN(C)CCN(C(=O)c1ccc2c(c1)CCCC2)c1nc2cc3c(cc2s1)OCCO3	none (no result: L major viab)
Fc1ccc(-c2cc3nc(-c4ccccc4)cc(N4CCN(CCN5CCOCC5)CC4)n3n2)cc1	T cruzi inh 55, L major viab 77 (no result: NLRP3 yeast inh)
CCN(CC)C(=O)c1[nH]cnc1C(=O)NCc1ccc(CNC(=O)OC(C)(C)C)cc1	none (no result: T cruzi inh, PolyA inhibitor, L major viab, Calb FLC, NALP1 yeast inh)
CCOC(=O)c1ccc(NC(=O)CN2C(=O)CSCC2=O)cc1	none
CCCCN(CC)CCNC(=S)Nc1ccc2nc(N3CCN(C)CC3)cc(C)c2c1	T cruzi inh 63.9 (no result: L major viab)
CC(C)(C)c1ccc(C2(C)NC(=O)N(CC(=O)Nc3ccc4c(c3)OCO4)C2=O)cc1 (stereo not given)	L major viab 77
Cc1cc(C(=O)NNc2ccc(Cl)cc2)no1	Calb FLC 103 (no result: L major viab)
CCN=c1sc2ccccc2n1CC(O)COc1ccccc1 (stereo not given)	L major viab 100
COc1ccccc1/C=C/C(=O)NCC(=O)N/N=C(\CCC(=O)O)c1ccccc1	L major viab 99.1
O=C(CSc1ncn[nH]1)Nc1ccccc1Sc1ccccc1	L major viab 70
CCCC(=O)Nc1cc(Cl)ccc1N1CCN(C(=O)CC)CC1	none
C=CCc1cc(Cl)ccc1OCCNCCOC	L major viab 95
CSc1cccc(NC(=O)CC(C)n2ccnc2)c1 (stereo not given)	none (no result: L major viab)
Cc1cccc(N2CCN(C(=O)C3CCN(S(=O)(=O)c4c(C)noc4C)CC3)CC2)c1C	none (no result: L major viab)
COc1ccc(NC(=O)c2[nH]c(C)c(C(C)=O)c2C)cc1S(=O)(=O)Nc1ccc(Br)cc1	T cruzi inh 56.4 (no result: L major viab)
C[C@H](NC(=O)c1cccc([N+](=O)[O-])c1)C(=O)OCC(=O)c1ccccc1Br	none (no result: T cruzi inh, PolyA inhibitor, L major viab, Calb FLC, NALP1 yeast inh)
CCCOc1ccc(S(=O)(=O)NCCCN2CCOCC2)c2ccccc12	none (no result: T cruzi inh)
COc1cccc(OC)c1OCC(C)CNCC1CCCO1 (stereo not given)	L major viab 85
COc1ccc(/C=C/C(=O)CCC(=O)O)cc1	none

Source: PubChem BioAssay
